# Measured values: paper PMC6624389 (British Journal of Clinical Pharmacology, 2019)
# Key:
# T2DM patients [1] = conditions: T2DM patients with mean FPG 8–9 mmol/L (144–162 mg/dL); cited from earlier work
# [2] = cited from earlier work
# [3] = tested on: Japanese patients with T2DM; test: Simulation of steady-state ΔUGE24h by the final PK/PD model; design: species or system human; conditions: 50 mg once daily
# Summary of the method: (§1)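 Steady state was simulated for 887 Japanese T2DM patients at 12.5, 25, 50 and 100 mg once daily. AUC24h came from individual post-hoc CL/F of the final PopPK model, and ΔUGE24h came from the final PK/PD model. The 50 mg regimen was also summarized by eGFR class (≥90, 60 to <90, 30 to <60 mL/min/1.73 m2). Results are given as median and 2.5th–97.5th percentiles.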
# Population PK model = assay type: in vivo, human
# Summary of the method: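 The prior model was built from 534 plasma concentrations in 43 T2DM patients sampled serially after oral dosing. It was a 2-compartment model with first-order absorption (ADVAN4/TRANS4), log-normal interindividual variability and proportional residual error, fitted by FOCE with interaction. It served via $PRIOR to fit trough concentrations from four later studies. Covariates on CL/F were tested stepwise. Plasma drug was measured by LC–MS/MS (LLOQ 1 ng/mL).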
# [4] = cited from earlier work; remark: listed apart in the source
# [5] = tested on: Japanese patients with T2DM; conditions: once daily 50 mg for 16 weeks; cited from earlier work
# [6] = tested on: Japanese healthy subjects and patients with T2DM; test: Phase I and clinical pharmacology studies; assay type: in vivo, human
# Summary of the method: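 Oral dosing in three studies. Healthy subjects received single fasted doses of 1–300 mg, or 20–100 mg daily after a standardized meal. T2DM patients received 50 or 100 mg daily for 14 days. A single 50 mg dose was given to T2DM patients grouped by eGFR. Urine was collected for 24 h predose and in postdose intervals, and UGE24h was calculated. Pooled data from 137 subjects were plotted against FPG and AUC24h.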
# [7] = tested on: Japanese healthy subjects and patients with T2DM; test: PK/PD maximum effect; assay type: in vivo, human
# Summary of the method: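 Emax model fitted in NONMEM (FOCE with interaction) to pooled healthy-subject and T2DM data from three studies. AUC24h came from noncompartmental analysis, and UGE24h was taken over matching intervals. Emax was modelled as dependent on FAC (FPG × GFR) up to a threshold of 18 000 and constant above it. There was no interindividual variability, and residual error was additive plus proportional. Covariates were added stepwise (P < .05) and removed backward (P < .001), and the model was bootstrapped.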
# [8] = cited from earlier work; remark: listed apart in the source
# [9] = Simulation of steady-state AUC24h using post-hoc CL/F from the final PopPK model; design: species or system human
# Summary of the method: as §1
# T2DM patients [10] = conditions: once daily 12.5, 25, 50 and 100 mg, 12 weeks; cited from earlier work
# [11] = tested on: Japanese healthy subjects and patients with T2DM; conditions: phase I and clinical pharmacology studies; cited from earlier work
# [12] = tested on: T2DM patients with moderate renal impairment; conditions: cited from earlier work
smiles,measurement,setting,value
OC[C@H]1O[C@@H](c2ccc(Cl)c(Cc3ccc(O[C@H]4CCOC4)cc3)c2)[C@H](O)[C@@H](O)[C@@H]1O [empagliflozin],Emax,T2DM patients [1],120 g/24 h
OC[C@H]1O[C@@H](c2ccc(F)c(Cc3cc4ccccc4s3)c2)[C@H](O)[C@@H](O)[C@@H]1O [ipragliflozin],protein binding ex vivo,[2],~ 96%
same,"change in ΔUGE24h, moderate renal impairment compared to normal renal function",[3],0.76 fold
same,Interindividual variability of CL/F,"Population PK model; base model, before covariates",26.8%
same,Interindividual variability ω^2: CL,Population PK model; final PopPK model,0.0533
same,Vd/F,"Population PK model; human, plasma, oral",39.4 L
same,first order absorption rate constant Ka,"Population PK model; population mean, T2DM patients",6.38 h⁻¹
same,oral clearance CL/F,"Population PK model; population mean, T2DM patients",9.47 L/h
same,urinary excretion ratio of unchanged ipragliflozin,[4],approximately 1%
same,decreasing FPG and HbA1c levels versus placebo,[5],superior to a placebo
same,tolerability,[5],well tolerated
same,effects on UGE at low doses,"[6]; 1 and 3 mg single dose, healthy subjects, Study A",no significant effects
same,UGE after single and multiple doses,"[6]; healthy subjects and T2DM patients, exploratory assessment",dose‐dependent increase
same,glucose excretion effect versus dose,"[7]; above 50 mg daily dose, suggested by PK/PD model",almost reaches the maximum level
same,Emax of ΔUGE24h: FAC > 18 000,"[7]; population mean, constant above FAC threshold",107 g/24 h
same,Emax of ΔUGE24h: FAC ≤ 18 000,"[7]; population mean, reference FPG 100 mg/dL and GFR 90 mL/min",72.3 g/24 h
same,oral bioavailability,[8],> 90%
same,higher exposure in moderate renal impairment patients with T2DM,[9]; descriptive comparison of assessed AUC and simulation by final PopPK model,about 20%
same,"change in exposure caused by covariates other than GFR (BSA, TPRO, TBIL)",[9]; final PopPK model,≤ 10%
same,"increase in AUC24h, moderate renal impairment compared to normal renal function","[9]; simulation, 50 mg once daily, T2DM patients",1.17 fold
same,fasting plasma glucose (FPG) and HbA1c levels,T2DM patients [10],dose‐dependent decreases
same,exposure versus dose,[11],increase dose‐dependently
same,tolerability,[11],consistently well tolerated
same,urinary glucose excretion (UGE) versus dose,[11],increase dose‐dependently
same,antidiabetic effect,[12],weaker antidiabetic effect
